Reference: ChEMBL document CHEMBL4138168, “Design and synthesis of novel thiobarbituric acid derivatives targeting both wild-type and BRAF-mutated melanoma cells” (Eur J Med Chem, 2018)

Key:
Type in all cases: functional, cell-based
PANC-1 = test: Antiproliferative activity against human PANC1 cells after 48 hrs by MTT assay; settings: PANC-1, 48 h
Method in brief: (§1)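 3,000 cells per well, grown at 37 °C (DMEM with 10% FBS and penicillin/streptomycin; HCT116 in McCoy's 5A). Cells exposed in triplicate to 0.5–25 μM compound for 48 h. MTT (5 mg/mL PBS stock) added for 3 h, formazan dissolved in DMSO, OD read at 570 nm minus 630 nm background. IC50 from non-linear regression of two independent experiments.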

MDA-MB-231 = test: Antiproliferative activity against ER/PR/HER2 deficient human MDA-MB-231 cells after 48 hrs by MTT assay; settings: MDA-MB-231, 48 h; method in brief: as §1
UACC-903 = test: Cytotoxicity against human UACC-903 cells assessed as cell viability at 25 uM after 48 hrs by MTT assay relative to control; settings: UACC-903, 48 h
Method in brief: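 MCF10A normal breast epithelial cells were kept in MEGM mammary epithelial medium; the cancer lines were in DMEM with 10% FBS, 37 °C. OD at 570 nm with 630 nm background, expressed relative to control.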

HCT-116 = test: Antiproliferative activity against human HCT116 cells after 48 hrs by MTT assay; settings: HCT-116, 48 h; method in brief: as §1
CHL-1 = test: Antiproliferative activity against human CHL-1 cells harboring wild type BRAF after 72 hrs by MTT assay; settings: CHL-1, 72 h
Method in brief: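 Cells (CHL-1) cultured in DMEM with 10% FBS at 37 °C and treated with compound for 72 h. Viability measured by MTT uptake: 3 h with MTT, DMSO solubilisation, absorbance at 570 nm with 630 nm background subtraction. IC50 taken as the mean of triplicates from at least two independent experiments.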

MCF7 = test: Antiproliferative activity against human MCF7 cells expressing ER/PR/HER2 after 48 hrs by MTT assay; settings: MCF7, 48 h; method in brief: as §1

| Structure (SMILES) | IC50 (PANC-1) [µM] | IC50 (MDA-MB-231) [µM] | IC50 (UACC-903) [µM] | IC50 (HCT-116) [µM] | IC50 (CHL-1) [µM] | IC50 (MCF7) [µM] |
| --- | --- | --- | --- | --- | --- | --- |
| O=C1NC(=S)NC(=O)C1=C/C=C/c1cccc2ccccc12 | 7.9 | 4.5 | 4.2 | 3.6 | – | – |
| O=C1NC(=S)NC(=O)C1=C/C=C/c1ccccc1 | – | – | 9.1 | – | 10.6 | – |
| O=C1NC(=S)NC(=O)C1=C/C=C/c1cccnc1 | – | – | 18.4 | – | – | – |
| O=C1NC(=S)NC(=O)C1=C/C=C/c1ccco1 | 24.4 | 16.5 | 8 | 20.1 | 8.5 | 27.9 |
| C=CCN1C(=O)/C(=C\C=C\c2ccccc2)C(=O)N(CC)C1=S | – | – | 21 | – | – | – |
| C=CCN1C(=O)C(=C/C=C/c2ccccc2)C(=O)N(CC=C)C1=S | – | – | 18.1 | – | 8.1 | – |
| O=C1NC(=[Se])NC(=O)C1=C/C=C/c1ccco1 | – | – | 2.3 | – | 9.7 | – |
| CCN1C(=O)/C(=C\C=C\c2ccccc2)C(=O)NC1=S | – | – | 8 | – | 6.2 | – |
| C=CCN1C(=O)/C(=C\C=C\c2cccs2)C(=O)NC1=S | – | – | 6.7 | – | 7.5 | – |
| C=CCN1C(=O)/C(=C\C=C\c2ccco2)C(=O)N(CC)C1=S | – | – | 14.5 | – | 18.9 | – |
| CN1C(=O)/C(=C\C=C\c2cccs2)C(=O)NC1=S | 21 | 8.6 | 5.5 | 18.2 | 4.7 | 23.5 |
| O=C1NC(=[Se])NC(=O)C1=C/C=C/c1ccccc1 | – | – | 13.6 | – | 9.4 | – |
| CCN1C(=O)\C(=C/C=C/C=C/c2ccco2)C(=O)NC1=S | – | – | 7.6 | – | – | – |
| C=CCN1C(=O)/C(=C\C=C\c2cccs2)C(=O)N(CC)C1=S | – | – | 6.1 | – | – | – |
| CCN1C(=O)/C(=C\C=C\c2cccs2)C(=O)NC1=S | 20.5 | 8.5 | 4.6 | 8.3 | – | 24 |
| O=C1NC(=[Se])NC(=O)C1=C/C=C/c1cccs1 | – | – | 7.8 | – | 6.3 | – |
| CCN1C(=O)/C(=C/C=C/c2cccc3ccccc23)C(=O)NC1=S | – | – | 23.4 | – | – | – |
| O=C1NC(=S)NC(=O)C1=C/C=C/C=C/c1ccccc1 | – | – | 6.5 | – | – | – |
| CCN1C(=O)C(=C/C=C/c2ccccc2)C(=O)N(CC)C1=S | – | – | 15.2 | – | 8.8 | – |
| CCN1C(=O)/C(=C\C=C\c2ccco2)C(=O)NC1=S | – | – | 16.2 | – | 13.9 | – |
| CCN1C(=O)C(=C/C=C/c2ccco2)C(=O)N(CC)C1=S | – | – | 18.8 | – | 8.6 | – |
| C=CCN1C(=O)C(=C/C=C/c2ccco2)C(=O)N(CC=C)C1=S | – | – | 17.6 | – | 8 | – |
